Legend:
[1] = target: T1, Nitric oxide synthase 3 (Mus musculus, UniProt P70313); assay: Inhibition of C57BL/6 mouse eNOS assessed as conversion of oxyhemoglobin to methemoglobin by UV spectrophotometer analysis
T1 sequence (P70313 whole entry): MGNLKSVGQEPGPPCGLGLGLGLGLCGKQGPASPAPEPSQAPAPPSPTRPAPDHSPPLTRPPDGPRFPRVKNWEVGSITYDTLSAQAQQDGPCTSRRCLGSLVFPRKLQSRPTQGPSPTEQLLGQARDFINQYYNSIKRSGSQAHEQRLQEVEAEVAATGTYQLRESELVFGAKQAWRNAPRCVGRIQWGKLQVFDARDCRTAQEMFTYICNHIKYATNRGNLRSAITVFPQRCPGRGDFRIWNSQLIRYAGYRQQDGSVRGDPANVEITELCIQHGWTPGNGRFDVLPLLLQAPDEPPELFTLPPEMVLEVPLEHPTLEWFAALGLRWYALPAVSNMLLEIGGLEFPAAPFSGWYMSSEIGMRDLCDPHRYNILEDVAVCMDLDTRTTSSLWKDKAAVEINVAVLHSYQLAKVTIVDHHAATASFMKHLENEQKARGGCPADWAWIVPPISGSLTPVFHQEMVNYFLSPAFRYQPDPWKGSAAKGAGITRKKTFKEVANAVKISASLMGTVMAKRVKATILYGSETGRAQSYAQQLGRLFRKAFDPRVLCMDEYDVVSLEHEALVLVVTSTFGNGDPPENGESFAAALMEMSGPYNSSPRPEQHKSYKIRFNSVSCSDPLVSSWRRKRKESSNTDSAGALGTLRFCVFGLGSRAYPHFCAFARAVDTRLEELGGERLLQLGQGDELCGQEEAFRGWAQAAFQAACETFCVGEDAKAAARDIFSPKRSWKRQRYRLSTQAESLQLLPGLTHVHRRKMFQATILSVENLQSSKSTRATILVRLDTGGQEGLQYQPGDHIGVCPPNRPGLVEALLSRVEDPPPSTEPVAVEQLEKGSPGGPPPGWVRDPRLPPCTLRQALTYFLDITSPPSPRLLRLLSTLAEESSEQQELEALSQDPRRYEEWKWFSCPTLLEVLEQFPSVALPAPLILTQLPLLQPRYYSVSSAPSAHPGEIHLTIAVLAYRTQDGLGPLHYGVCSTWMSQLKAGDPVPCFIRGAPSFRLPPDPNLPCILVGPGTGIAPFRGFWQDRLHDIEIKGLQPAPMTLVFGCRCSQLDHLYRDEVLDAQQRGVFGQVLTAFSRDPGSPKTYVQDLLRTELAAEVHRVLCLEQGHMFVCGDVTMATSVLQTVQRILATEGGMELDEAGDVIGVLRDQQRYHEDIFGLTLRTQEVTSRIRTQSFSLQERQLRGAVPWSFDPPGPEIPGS
Outline: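 eNOS from H5V mouse endothelial cells (passage 5, DMEM with 10% FCS, 37 °C, 5% CO2). Cells were sonicated in Tris-HCl pH 7.4 with EDTA, DTT and protease inhibitors, and the 20,000 g supernatant was used. Activity was followed as oxyhemoglobin→methemoglobin conversion in Hepes pH 7.4 with L-arginine, NADPH, FAD, BH4, Ca2+ and calmodulin. Compounds tested at 500, 100 and 50. Results reported as Ki or percent inhibition.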

[2] = target: Nitric oxide synthase 1 (Rattus norvegicus, UniProt P29476); assay: Inhibition of rat recombinant nNOS expressed in baculovirus-infected Sf9 cells assessed as conversion of oxyhemoglobin to methemoglobin by UV spectrophotometer analysis
Chain of Nitric oxide synthase 1 (P29476 whole entry): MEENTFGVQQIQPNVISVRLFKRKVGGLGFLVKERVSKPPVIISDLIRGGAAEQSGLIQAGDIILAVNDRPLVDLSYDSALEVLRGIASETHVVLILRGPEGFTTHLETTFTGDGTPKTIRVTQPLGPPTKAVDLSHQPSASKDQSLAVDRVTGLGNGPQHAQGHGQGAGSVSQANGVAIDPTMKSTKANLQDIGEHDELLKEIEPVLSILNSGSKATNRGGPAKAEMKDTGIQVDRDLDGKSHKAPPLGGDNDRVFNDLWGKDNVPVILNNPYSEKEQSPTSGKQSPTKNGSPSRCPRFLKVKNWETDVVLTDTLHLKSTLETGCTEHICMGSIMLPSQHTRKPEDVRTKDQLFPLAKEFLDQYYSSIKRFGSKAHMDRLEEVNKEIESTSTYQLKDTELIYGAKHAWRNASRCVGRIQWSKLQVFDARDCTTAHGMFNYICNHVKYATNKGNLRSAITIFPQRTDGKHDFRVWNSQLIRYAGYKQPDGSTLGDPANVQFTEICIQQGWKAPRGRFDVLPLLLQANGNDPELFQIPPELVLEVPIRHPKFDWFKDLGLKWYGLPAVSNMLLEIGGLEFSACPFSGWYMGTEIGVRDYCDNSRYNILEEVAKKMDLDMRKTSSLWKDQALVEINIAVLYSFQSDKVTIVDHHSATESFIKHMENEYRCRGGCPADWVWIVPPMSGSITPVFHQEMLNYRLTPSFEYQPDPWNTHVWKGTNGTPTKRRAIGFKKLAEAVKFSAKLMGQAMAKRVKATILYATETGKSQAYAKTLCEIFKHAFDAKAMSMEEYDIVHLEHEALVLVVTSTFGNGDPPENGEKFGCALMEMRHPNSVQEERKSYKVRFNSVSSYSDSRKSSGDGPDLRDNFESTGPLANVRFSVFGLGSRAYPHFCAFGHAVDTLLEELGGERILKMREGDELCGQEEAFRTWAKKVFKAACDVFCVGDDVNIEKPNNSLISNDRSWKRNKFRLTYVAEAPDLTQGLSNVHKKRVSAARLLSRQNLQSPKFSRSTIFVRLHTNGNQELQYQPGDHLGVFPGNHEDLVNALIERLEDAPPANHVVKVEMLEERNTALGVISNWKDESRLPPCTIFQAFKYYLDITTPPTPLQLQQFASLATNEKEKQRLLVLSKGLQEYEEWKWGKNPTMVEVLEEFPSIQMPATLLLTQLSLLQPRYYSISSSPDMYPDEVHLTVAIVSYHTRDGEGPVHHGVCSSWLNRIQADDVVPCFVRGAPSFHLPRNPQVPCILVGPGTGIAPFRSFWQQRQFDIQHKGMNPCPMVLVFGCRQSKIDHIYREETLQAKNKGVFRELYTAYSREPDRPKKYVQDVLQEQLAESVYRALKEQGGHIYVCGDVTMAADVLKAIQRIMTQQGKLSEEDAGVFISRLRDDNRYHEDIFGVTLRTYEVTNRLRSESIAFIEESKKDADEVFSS

[3] = Antioxidant activity assessed as NADH oxidation-induced superoxide radical scavenging activity after 20 mins; type: functional
Outline: (§1)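 Superoxide generated without a Fenton-type reaction from NADH, EDTA/MnCl2 and β-mercaptoethanol in triethanolamine-diethanolamine buffer, pH 7.4 (1 mL). Compounds tested at 25, 50 and 100. […] IC50 was calculated. SOD (40 mU/ml) served as reference. SD ≤10% (n ≥ 3).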

[4] = system: Plasma; assay: Antioxidant activity in human plasma assessed as inhibition of Fe2+-induced lipid hydroperoxidation after 2 hrs by FOX assay; type: functional, cell-free
[5] = system: Radical scavenging activity; assay: Antioxidant activity assessed as DPPH free radical scavenging activity after 10 mins; type: functional
Outline: (§2)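 Compounds in ethanol with DPPH radical, tested at 50, 100 and 500, held 10 min at room temperature. Absorbance read at 517 nm and reported as percent decrease against control. IC50 was calculated for selected compounds. Trolox served as reference. Standard deviation was ≤10% (n ≥ 3).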

[6] = Antioxidant activity assessed as NADH oxidation-induced superoxide radical scavenging activity at 100 uM after 20 mins relative to control; type: functional; outline: as §1
[7] = system: CYP450; assay: Inhibition of rat spleen microsomal CYP450 assessed as reduction of NADPH dependent cytochrome c at 500 uM; type: ADME; conditions: spleen microsomes, probe cytochrome c
Outline: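 Rat spleen microsomal P450 activity measured as NADPH-dependent cytochrome c reduction. Incubation 15 min at 25 °C with or without compound, range 5–500.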

[8] = system: Radical scavenging activity; assay: Antioxidant activity assessed as DPPH free radical scavenging activity at 100 uM after 10 mins relative to control; type: functional; outline: as §2
[9] = system: Radical scavenging activity; assay: Antioxidant activity assessed as DPPH free radical scavenging activity at 500 uM after 10 mins relative to control; type: functional; outline: as §2
[10] = system: Plasma; assay: Antioxidant activity in human plasma assessed as inhibition of Fe2+-induced lipid hydroperoxidation at 50 uM after 2 hrs by FOX assay relative to control; type: functional, cell-free
Outline: (§3)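 Plasma from a healthy donor: heparinized venous blood taken after an overnight fast, spun at 800 g for 20 min. Plasma was diluted 1:1 with oxygenated PBS and incubated 2 h at 37 °C with or without compound (10, 50, 100). Lipid hydroperoxides were measured by FOX assay (Fe2+→Fe3+ with xylenol orange, 560 nm), calibrated against H2O2. Results given as percent inhibition against untreated plasma.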

[11] = system: Plasma; assay: Antioxidant activity in human plasma assessed as inhibition of Fe2+-induced lipid hydroperoxidation at 25 uM after 2 hrs by FOX assay relative to control; type: functional, cell-free
[12] = system: Radical scavenging activity; assay: Antioxidant activity assessed as DPPH free radical scavenging activity at 50 uM after 10 mins relative to control; type: functional; outline: as §2
[13] = system: Plasma; assay: Antioxidant activity in human plasma assessed as inhibition of Fe2+-induced lipid hydroperoxidation at 100 uM after 2 hrs by FOX assay relative to control; type: functional, cell-free; outline: as §3
[14] = Antioxidant activity assessed as NADH oxidation-induced superoxide radical scavenging activity at 25 uM after 20 mins relative to control; type: functional; outline: as §1
[15] = Antioxidant activity assessed as NADH oxidation-induced superoxide radical scavenging activity at 50 uM after 20 mins relative to control; type: functional; outline: as §1

O=C(Cn1cnc([N+](=O)[O-])c1)c1ccc([N+](=O)[O-])cc1
Ki [1]: 120 µM
Ki [2]: 120 µM

O=C(Cn1cc2cccc([N+](=O)[O-])c2n1)c1ccc([N+](=O)[O-])cc1
Ki [1]: 75 µM
Ki [2]: 66.2 µM

CC(C)c1nccn1CC(=O)c1ccccc1
Ki [2]: 750 µM

O=C(Cn1ccnc1)c1ccc([N+](=O)[O-])cc1
IC50 [3]: 165 µM
Ki [1]: > 5000 µM
IC50 [4]: 18 µM
IC50 [5]: 415 µM
Ki [2]: 105 µM

Cc1cn(CC(=O)c2ccc([N+](=O)[O-])cc2)cn1
Activity [6]: 56%
Activity [3]: Dose-dependent effect
IC50 [3]: 66 µM
inhibition at 500 µM [7]: 13%
Activity [8]: 17%
Activity [9]: 41%
Ki [1]: > 2000 µM
inhibition [10]: 65%
inhibition [11]: 53%
Activity [12]: 12%
inhibition [13]: 69%
Activity [14]: 20%
Activity [15]: 23%
IC50 [4]: 10 µM
Activity [5]: Dose-dependent effect
IC50 [5]: > 500 µM
Ki [2]: 85 µM

O=C(Cn1cnc2ncccc21)c1ccc([N+](=O)[O-])cc1
Ki [1]: 45 µM
Ki [2]: 35.8 µM

O=C(Cn1ccnc1)c1ccc(S(=O)(=O)C(F)(F)F)cc1
Ki [2]: 450 µM

O=C(Cn1nnc2ccccc21)c1ccc([N+](=O)[O-])cc1
Activity [6]: 51%
Activity [3]: Dose-dependent effect
IC50 [3]: 85 µM
Activity [8]: 21%
Activity [9]: 31%
Ki [1]: 32.5 µM
inhibition [10]: 48%
inhibition [11]: 37%
Activity [12]: 14%
inhibition [13]: 57%
Activity [14]: 26%
Activity [15]: 35%
IC50 [4]: 17 µM
Activity [5]: Dose-dependent effect
IC50 [5]: > 500 µM
Ki [2]: 12.5 µM

Cc1cc(C)n(CC(=O)c2ccc([N+](=O)[O-])cc2)n1
Ki [1]: 90 µM
Ki [2]: 65 µM

Cc1cncn1CC(=O)c1ccc([N+](=O)[O-])cc1
Ki [1]: 45 µM
Ki [2]: 90 µM

O=C(Cn1cnc(-c2ccccc2)c1-c1ccccc1)c1ccc([N+](=O)[O-])cc1
Ki [1]: 25 µM
Ki [2]: 36.3 µM

O=C(Cn1cnc(-c2ccccc2)c1)c1ccc([N+](=O)[O-])cc1
Ki [1]: 70 µM
Ki [2]: 45 µM

O=C(Cn1cnc2ccccc21)c1ccccc1
Ki [2]: 480 µM

Cc1nccn1CC(=O)c1ccc(Br)cc1
Ki [2]: 620 µM

O=C(Cn1cccc1)c1ccc([N+](=O)[O-])cc1
Ki [2]: 230 µM

O=C(Cn1cncn1)c1ccc([N+](=O)[O-])cc1
Ki [1]: 40 µM
Ki [2]: 47.5 µM

CC(C)c1nccn1CC(=O)c1ccc([N+](=O)[O-])cc1
IC50 [3]: 185 µM
Ki [1]: 500 µM
IC50 [4]: > 100 µM
IC50 [5]: 230 µM
Ki [2]: 22.5 µM

O=C(Cn1cc2ccccc2n1)c1ccc([N+](=O)[O-])cc1
Ki [1]: 60 µM
Ki [2]: 32.5 µM

O=C(Cn1cnc2cccnc21)c1ccc([N+](=O)[O-])cc1
Ki [1]: 70.2 µM
Ki [2]: 31.7 µM

O=C(Cn1nc2ccccc2n1)c1ccc([N+](=O)[O-])cc1
Ki [1]: 30 µM
Ki [2]: 22.5 µM

O=C(Cn1cccn1)c1ccc([N+](=O)[O-])cc1
Ki [1]: 60 µM
Ki [2]: 40 µM

CC(C)c1nccn1CC(=O)c1ccc(Br)cc1
Ki [2]: 450 µM

CCCc1nccn1CC(=O)c1ccc([N+](=O)[O-])cc1
Activity [6]: 62%
Activity [3]: Dose-dependent effect
IC50 [3]: 38 µM
Activity [8]: 35%
Activity [9]: 56%
Ki [1]: 45 µM
inhibition [10]: 31%
inhibition [11]: 30%
Activity [12]: 25%
inhibition [13]: 44%
Activity [14]: 22%
Activity [15]: 34%
IC50 [4]: > 100 µM
Activity [5]: Dose-dependent effect
IC50 [5]: 262 µM
Ki [2]: 40 µM

Cc1cc2ncn(CC(=O)c3ccc([N+](=O)[O-])cc3)c2cc1C
Activity [6]: 45%
Activity [3]: Dose-dependent effect
IC50 [3]: > 100 µM
Activity [8]: 19%
Activity [9]: 45%
Ki [1]: 37.5 µM
Activity [12]: 11%
Activity [14]: 0%
Activity [15]: 37%
Activity [5]: Dose-dependent effect
IC50 [5]: > 500 µM
Ki [2]: 13.8 µM

Cc1nccn1CC(=O)c1ccc([N+](=O)[O-])cc1
IC50 [3]: 70 µM
Ki [1]: > 2000 µM
IC50 [4]: 1.75 µM
IC50 [5]: 165 µM
Ki [2]: 74 µM

CCc1nc(C)cn1CC(=O)c1ccc([N+](=O)[O-])cc1
Ki [1]: 75 µM
Ki [2]: 75 µM

Cc1ccnn1CC(=O)c1ccc([N+](=O)[O-])cc1
Ki [1]: 30 µM
Ki [2]: 63 µM

O=C(Cn1cnc2ccccc21)c1ccc([N+](=O)[O-])cc1
Ki [1]: 2.75 µM
Ki [2]: 46.6 µM

Cc1nccn1CC(=O)c1ccccc1
Ki [2]: > 500 µM

O=C(Cn1ccnc1-c1ccccc1)c1ccc([N+](=O)[O-])cc1
Ki [1]: 37.5 µM
Ki [2]: 40 µM
